{"source": "ChEMBL document CHEMBL4177705", "about": "“Antiplasmodial alkaloids from bulbs of Amaryllis belladonna Steud” (Bioorg Med Chem Lett, 2018)", "key": {"A2780": {"tested_on": "A2780", "assay": "Cytotoxicity against human A2780 cells", "assay_type": "cell-based", "details": "for pIC50: Homo sapiens, A2780, read-out: IC50; call rule not given here", "method_in_brief": "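Antiproliferative assay on the A2780 ovarian cell line, reported as IC50 in µM.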"}, "Plasmodium falciparum": {"tested_on": "Plasmodium falciparum", "assay": "Antiplasmodial activity against chloroquine-resistant ring stage Plasmodium falciparum Dd2 after 72 hrs by SYBR green 1 dye based assay", "assay_type": "functional, organism-based", "details": "for pIC50: Plasmodium falciparum, Dd2, 72 h, read-out: IC50"}}, "note": "pIC50: −log10 of the molar value.", "data": [{"compound": "O=c1c2cc3c(cc2c2cccc4ccn1c42)OCO3", "values": [{"measurement": "IC50", "setting": "A2780; a2780", "value": "Non-Toxic"}, {"measurement": "IC50", "setting": "Plasmodium falciparum", "value": "Not Active"}]}, {"compound": "COc1c2c(cc3c1OCO3)[C@@]13CC[N@@](C2)[C@@H]1[C@H](O)[C@H](OC)C[C@H]3O", "values": [{"measurement": "pIC50", "setting": "A2780", "value": "< 4.22"}, {"measurement": "pIC50", "setting": "Plasmodium falciparum", "value": 4.43}]}, {"compound": "COc1c2c(cc3c1OCO3)[C@]13C=C[C@H](OC)C[C@H]1[N@](C2)C[C@H]3OC(C)=O", "values": [{"measurement": "pIC50", "setting": "A2780", "value": "< 4.22"}, {"measurement": "pIC50", "setting": "Plasmodium falciparum", "value": 4.46}]}, {"compound": "COc1c2c(cc3c1OCO3)[C@]13C=C[C@H](OC)C[C@H]1[N@](C2)C[C@H]3O", "values": [{"measurement": "pIC50", "setting": "A2780", "value": "< 4.22"}, {"measurement": "pIC50", "setting": "Plasmodium falciparum", "value": 5.14}]}, {"compound": "CC(=O)O[C@@H]1CC=C2CCN3Cc4cc5c(cc4[C@H]1[C@@H]23)OCO5", "note": "[ACETYLCARANINE]", "values": [{"measurement": "pIC50", "setting": "A2780", "value": 4.25}, {"measurement": "pIC50", "setting": "Plasmodium falciparum", "value": 5.46}]}, {"compound": "C[C@@H]1CC[C@H]2[C@@H](C)C(=O)O[C@@H]3O[C@@]4(C)CC[C@@H]1[C@]32OO4", "note": "[ARTEMISININ]", "values": [{"measurement": "pIC50", "setting": "Plasmodium falciparum", "value": 7.92}]}, {"compound": "COC1=CC(=O)[C@@]23CCN(Cc4c2cc2c(c4OC)OCO2)[C@@H]3C1", "note": "[DISTICHAMINE]", "values": [{"measurement": "pIC50", "setting": "A2780", "value": "< 4.22"}, {"measurement": "pIC50", "setting": "Plasmodium falciparum", "value": "< 4.30"}]}]}
